The target in experiment [1] is T1, Adenosine receptor A3 (Homo sapiens, UniProt P0DMS8).
T1 sequence (P0DMS8 whole entry): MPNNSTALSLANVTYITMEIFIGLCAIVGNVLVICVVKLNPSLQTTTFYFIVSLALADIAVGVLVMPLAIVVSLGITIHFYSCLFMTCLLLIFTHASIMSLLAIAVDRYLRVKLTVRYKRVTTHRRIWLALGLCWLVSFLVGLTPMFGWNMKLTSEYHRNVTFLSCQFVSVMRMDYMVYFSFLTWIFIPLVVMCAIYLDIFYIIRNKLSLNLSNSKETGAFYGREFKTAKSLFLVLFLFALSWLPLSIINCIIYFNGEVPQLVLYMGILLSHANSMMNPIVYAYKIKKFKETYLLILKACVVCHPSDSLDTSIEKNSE
The experiment can be described thus: biochemical. Format: cell-based, CHO.

Experiment [2] concerns the target T2, Adenosine receptor A2a (Homo sapiens, UniProt P29274). The experiment can be described thus: Percent inhibition of [3H]-ZM241385 binding to human adenosine A2A receptor expressed in CHO cells at 10 uM.
Experiment [3] deals with T3, Adenosine receptor A1 (Homo sapiens) (UniProt P30542).
T3 sequence (whole entry): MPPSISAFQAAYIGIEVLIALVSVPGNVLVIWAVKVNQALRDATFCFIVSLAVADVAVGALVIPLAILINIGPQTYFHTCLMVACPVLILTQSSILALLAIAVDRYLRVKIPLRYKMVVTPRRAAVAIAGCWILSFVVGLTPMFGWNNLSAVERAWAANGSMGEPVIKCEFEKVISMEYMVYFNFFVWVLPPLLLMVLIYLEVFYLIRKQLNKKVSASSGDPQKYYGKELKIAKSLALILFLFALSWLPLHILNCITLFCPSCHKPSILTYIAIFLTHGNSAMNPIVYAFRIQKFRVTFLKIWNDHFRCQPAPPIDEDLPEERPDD
The experiment can be described thus: (§1) Percent inhibition of [3H]DPCPX binding to human adenosine A1 receptor expressed in CHO cells at 10 uM. Format: cell-based. The method in brief:
(§2)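 Test ligand at a single 10 μM was run against 0.5 nM [3H]DPCPX on membranes (20 μg protein) from CHO cells stably expressing human A1 receptor, in 50 mM Tris-HCl, pH 7.4, for 60 min at 25°C. Nonspecific binding was defined with 10 μM NECA. Filtration was on GF/B, with scintillation counting. Results are percent displacement of radioligand.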

Experiment [4] deals with T2, Adenosine receptor A2a. The format is cell-based, CHO.
For experiment [5], the target named is T4, Adenosine receptor A1 (Homo sapiens, UniProt P30542).
T4 sequence (P30542 whole entry): T3 sequence (whole entry)
The experiment is described as §1. The format is cell-based. The method in brief: as §2

For experiment [6], the target named is T4, Adenosine receptor A1. Format: cell-based, CHO.
The target in experiment [7] is T2, Adenosine receptor A2a. Kind of experiment: Percent inhibition of […] binding to human adenosine A2A receptor expressed in CHO cells at 10 uM. The format is cell-based.
Experiment [8] addresses T4, Adenosine receptor A1. The experiment can be described thus: Binding affinity for human adenosine A1 receptor. The method in brief: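 Membranes from CHO cells stably expressing human A1 receptor (20 μg protein) were incubated with 0.5 nM [3H]DPCPX in 50 mM Tris-HCl, pH 7.4, for 60 min at 25°C. Nonspecific binding was defined with 10 μM NECA. Bound label was collected by GF/B filtration and counted by scintillation.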

The target in experiment [9] is T4, Adenosine receptor A1. Kind of experiment: Percent inhibition of [3H]-DPCPX binding to human adenosine A1 receptor expressed in CHO cells at 10 uM. The format is cell-based. The method in brief:
as §2

The results in this text go back to ChEMBL document CHEMBL1140335, “"Reversine" and its 2-substituted adenine derivatives as potent and selective A3 adenosine receptor antagonists” (J Med Chem, 2005).

T2 sequence (P29274 whole entry): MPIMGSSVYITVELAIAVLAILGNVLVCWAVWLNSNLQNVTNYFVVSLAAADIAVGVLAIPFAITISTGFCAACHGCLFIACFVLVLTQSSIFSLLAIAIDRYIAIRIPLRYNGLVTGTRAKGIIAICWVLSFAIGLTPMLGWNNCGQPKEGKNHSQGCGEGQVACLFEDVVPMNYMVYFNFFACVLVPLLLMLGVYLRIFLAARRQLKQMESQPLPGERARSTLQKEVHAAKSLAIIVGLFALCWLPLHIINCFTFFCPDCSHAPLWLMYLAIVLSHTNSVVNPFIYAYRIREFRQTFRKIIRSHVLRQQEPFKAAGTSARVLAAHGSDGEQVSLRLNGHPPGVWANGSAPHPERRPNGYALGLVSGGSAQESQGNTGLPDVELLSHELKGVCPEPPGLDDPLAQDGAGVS

`c1ccc2cc(Nc3nc(NC4CCCCC4)c4[nH]cnc4n3)ccc2c1` had a Ki in experiment [1] of 2.42 µM.

As for `c1ccc(CNc2nc(NC3CCCCC3)c3[nH]cnc3n2)cc1`, the inhibition in [2] stood at 34%; in experiment [3], 42%. In addition, in experiment [1], affinity was put at a Ki of 0.92 µM.

As for `c1ccc(Nc2nc3ncnc-3c(NC3CCCCC3)[nH]2)cc1`, the inhibition constant (Ki) in [4] worked out at 1.7 µM; in [1] it was 0.051 µM; in [5], 2.73 µM.

Consider `Cn1cnc2c(NC3CCCCCC3)nc(Nc3ccccc3)nc21`, for which the Ki in [4] amounted to 2.95 µM; in experiment [1] it was 0.96 µM; in [6], 1.94 µM.

Take `c1ccc(-c2ccc(Nc3nc4ncnc-4c(NC4CCCCC4)[nH]3)cc2)cc1`: the inhibition was determined as 22% in experiment [2] and 14% in experiment [3]. Besides, the Ki in experiment [1] came to 5.4 µM.

On to `c1nc2c(NC3CCCCC3)nc(Nc3ccc(N4CCCCC4)cc3)nc2[nH]1`, for which the inhibition is 50% in experiment [7] and 16% in experiment [3]. Besides, in experiment [1], the Ki came out at 1.57 µM.

In experiment [8], `CC(C)N(C)c1nc2c(NC3CC4CC3CC4O)ncnc2n1C` (configuration not stated) registered a Ki of 0.0017 µM.

Compound `c1ccc(CCNc2nc(NC3CCCCC3)c3[nH]cnc3n2)cc1` came in with an inhibition in experiment [7] of 46%. Also, the Ki is 1.46 µM in experiment [1] and 3.17 µM in experiment [5].

Turning to `Cn1cnc2c(NC3CCCCC3)nc(Nc3ccccc3)nc21`, the Ki came out at 1.2 µM in [4], 0.07 µM in [1] and 1.88 µM in [6].

Take `CN(C)c1ccc(Nc2nc(NC3CCCCC3)c3[nH]cnc3n2)cc1`: the figures for the Ki in experiment [4], in experiment [1] and in experiment [6] were 6.1 µM, 0.07 µM and 3.9 µM, respectively.

Consider `c1nc2nc(Nc3ccc(N4CCOCC4)cc3)nc(NC3CC3)c2[nH]1`, for which the figures for the inhibition in [2] and in experiment [3] were 25% and 22%, respectively. In addition, in experiment [1], the affinity, expressed as Ki, was 1.87 µM.

On to `c1nc2nc(Nc3ccc(N4CCOCC4)cc3)[nH]c(NC3CCC3)c-2n1`, for which the inhibition in experiment [2] amounted to 18%; in experiment [3], 29%. Further, the inhibition constant (Ki) in [1] was determined as 1.81 µM.

For `CCNc1nc(NC2CCCCC2)c2[nH]cnc2n1`, the values for the inhibition in experiment [2] and in experiment [3] were 42% and 51%, respectively. This compound also showed an inhibition constant (Ki) in [1] of 1.12 µM.

In experiment [2], `c1ccc(Oc2nc(NC3CC4CCC3C4)c3nc[nH]c3n2)cc1` (configuration not stated) gave an inhibition of 25%. The figures for the Ki in experiment [1] and in experiment [6] were 0.074 µM and 1.47 µM, respectively.

`c1ccc(Sc2nc3ncnc-3c(NC3CCCCC3)[nH]2)cc1` had an inhibitory constant (Ki) in experiment [1] of 0.134 µM.

As for `c1nc2nc(Nc3ccc(N4CCOCC4)cc3)[nH]c(NC3CCCCCC3)c-2n1`, the inhibition in experiment [2] amounted to 38%; in experiment [3], 6%. Also, the Ki in experiment [1] stood at 0.42 µM.

For the compound `c1ccc(Nc2nc(NC3CCCCCC3)c3[nH]cnc3n2)cc1`, the Ki amounted to 4.12 µM in experiment [4], 0.042 µM in experiment [1] and 1.72 µM in experiment [6].

For the compound `c1ccc2cc(Nc3nc4ncnc-4c(NC4CCCCC4)[nH]3)ccc2c1`, the inhibition in [2] was 52%; in [3], 39%.

Take `c1nc2nc(Nc3ccc(N4CCOCC4)cc3)[nH]c(NC3CCCC3)c-2n1`: the inhibition in experiment [2] was determined as 20%; in experiment [3], 22%. In experiment [1], this compound showed an inhibition constant (Ki) of 1.39 µM.

Consider `c1nc2nc(Nc3ccc(N4CCOCC4)cc3)[nH]c(NC3CCCCCCC3)c-2n1`, for which the inhibition in experiment [2] came to 17%; in experiment [3], 0%. Also, in experiment [1], affinity was put at a Ki of 2.77 µM.

Take `CCNc1[nH]c(Nc2ccc(N3CCOCC3)cc2)nc2ncnc1-2`: the figures for the inhibition in experiment [2] and in experiment [3] were 16% and 23%, respectively. Also, in experiment [1], the affinity, expressed as Ki, was 1.53 µM.

For `c1ccc(Nc2nc3ncnc-3c(NC3CCCCCCC3)[nH]2)cc1`, the inhibition constant Ki was 4.47 µM in experiment [9] and 0.34 µM in experiment [1].

As to `c1nc2nc(Nc3ccc(N4CCOCC4)cc3)nc(NC3CCCCC3)c2[nH]1` [REVERSINE], the inhibition constant (Ki) in experiment [4] was greater than 10 µM; in experiment [1], 0.66 µM; in experiment [6] it was greater than 10 µM.

The compound `c1nc2nc(Nc3ccc(N4CCOCC4)cc3)nc(NC3CC4CCC3C4)c2[nH]1` (configuration not stated) returned a Ki in experiment [1] of 0.122 µM.
